The nature of data set [1]: Chemical stability of the compound. Format: physicochemical.
The nature of data set [2]: AUC (0 to 24 hrs) in Sprague-Dawley rat at 20 mg/kg, po. The data set is classed as ADME, organism-based. Also noted: time < 24 hr, dose 20 mg/kg, route oral. Conditions: plasma.
Data set [3] can be described thus: Metabolic stability of the compound in human liver microsomes assessed as compound remaining after 1 hr. Format: ADME, Microsome. The settings on record: read-out: Stability. The procedure, abridged:
(§1)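 Pooled human or CD-1 mouse liver microsomes incubated with compound for 1 h. Percentage of compound remaining calculated from analyte/internal standard peak area ratios.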
(In general: Liver microsomes are vesicles of endoplasmic reticulum, rich in cytochrome P450 enzymes.)

A short description of data set [4]: Cmax in Beagle dog at 2 mg/kg, iv. Format: ADME, organism-based, Canis lupus familiaris. Set-up: dose 2 mg/kg, route intravenous. The settings on record: in vivo.
Data set [5] is described as follows: AUC (0 to 72 hrs) in Beagle dog at 2 mg/kg, iv. The settings on record: plasma. Format: ADME, organism-based, Canis lupus familiaris. Also noted: time < 72 hr, dose 2 mg/kg, route intravenous.
Data set [6] is described as follows: Cmax in CD-1 mouse plasma at 40 mg/kg, po. Also noted: dose 40 mg/kg, route oral. The data set is classed as ADME, organism-based. A digest of the protocol: (§2)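 CD-1 mice given a single oral dose of 40 mg/kg, suspended in 0.5% carboxymethylcellulose/0.08% Tween 80 in water. Plasma and lung samples quantified by LC-MS/MS. AUC extrapolated to infinity. Lung/plasma ratio is lung AUC divided by plasma AUC.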

Data set [7] concerns Salmonella typhimurium. Put plainly: Induction of mutagenesis in Salmonella Typhimurium TA98 in presence of rat liver S9 fraction by Ames test. The data set is classed as toxicity, organism-based. The settings on record: salmonella enterica subsp. enterica serovar typhimurium. The procedure, abridged:
(§3)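 MicroAmes reverse mutation screen in Salmonella TA98 and TA100, preincubated with and without rat liver S9, at 0.25-250 μg/well.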

Data set [8] concerns Mycobacterium tuberculosis. The experiment in a line: Antimicrobial activity against Mycobacterium tuberculosis infected in BALB/c mouse assessed as fold reduction in lung CFU at 100 mg/kg, po administered 11 days after post infection qd for 5 days per week for 3 weeks relative to PA-824. The data set is classed as functional. A digest of the protocol:
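Groups of 7 M. tb-infected BALB/c mice dosed orally at 100 mg/kg daily, 5 days/week for 3 weeks, starting on day 11 postinfection. Readout is the average lung CFU reduction in treated mice divided by the average CFU reduction in mice given the reference nitroimidazooxazine.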

Data set [9] has as its system Mycobacterium tuberculosis. The experiment in a line: Antimicrobial activity against Mycobacterium tuberculosis infected in chronic BALB/c mouse infection model assessed as fold reduction in lung CFU at 30 mg/kg, po administered daily 5 days a week for 8 weeks starting 50 days post-infection. Format: functional. A digest of the protocol: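 Chronic infection model: groups of 7 M. tb-infected BALB/c mice given 30 mg/kg orally, daily 5 days/week for 8 weeks, starting about 50 days postinfection. Lung CFU reduction expressed relative to the reference drug.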

Data set [10] can be described thus: Cmax in CD-1 mouse lung at 40 mg/kg, po. Also noted: dose 40 mg/kg, route oral. The data set is classed as ADME, organism-based. The procedure, abridged: as §2
The nature of data set [11]: Half life in Beagle dog at 20 mg/kg, po. Also noted: dose 20 mg/kg, route oral. Conditions: in vivo. Format: ADME, organism-based, Canis lupus familiaris.
Data set [12] has as its target Voltage-gated inwardly rectifying potassium channel KCNH2 (Homo sapiens, UniProt Q12809). The experiment in a line: Inhibition of human Erg expressed in HEK293 cells by FAST patch clamp analysis. Format: cell-based. A general note: The patch-clamp technique gives a direct electrical read-out from membranes.
The test system of data set [13] is Salmonella typhimurium. The experiment in a line: Induction of mutagenesis in Salmonella Typhimurium TA100 in absence of rat liver S9 fraction by Ames test. Format: toxicity, organism-based. The settings on record: salmonella enterica subsp. enterica serovar typhimurium. The procedure, abridged: as §3
Data set [14] is described as follows: Half life in CD-1 mouse plasma at 40 mg/kg, po. The data set is classed as ADME, organism-based. Also noted: dose 40 mg/kg, route oral. A digest of the protocol: as §2
A short description of data set [15]: Tmax in Sprague-Dawley rat at 1 mg/kg, iv. Set-up: dose 1 mg/kg, route intravenous. The settings on record: in vivo. Format: ADME, organism-based.
Data set [16] in a line: Metabolic stability of the compound in CD-1 mouse liver microsomes assessed as compound remaining after 1 hr. Format: ADME, Microsome. The settings on record: read-out: Stability. The procedure, abridged: as §1
Data set [17] is described as follows: Thermodynamic solubility of the compound at pH 7.4. The data set is classed as physicochemical. Conditions: buffer, read-out: Therm_solubility.
Data set [18] can be described thus: Octanol-water partition coefficient, log P of the compound by shake-flask method. Format: physicochemical. The procedure, abridged: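 Octanol-water partition coefficient measured by the shake-flask method.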
Data set [19] can be described thus: Cmax in high fat diet fed Beagle dog at 20 mg/kg, po. Conditions: in vivo. Also noted: dose 20 mg/kg, route oral. Format: ADME, organism-based, Canis lupus familiaris.
The nature of data set [20]: Cmax in Sprague-Dawley rat at 20 mg/kg, po. Conditions: in vivo. Format: ADME, organism-based. Set-up: dose 20 mg/kg, route oral.
Data set [21] can be described thus: Plasma protein binding in human at 10 uM. The data set is classed as ADME, cell-free. Conditions: read-out: PPB (converted). A digest of the protocol: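 Human plasma protein binding measured by equilibrium dialysis, with overnight incubation of compound at 10 μM containing 1% DMSO.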
Data set [22] concerns Salmonella typhimurium. Put plainly: Induction of mutagenesis in Salmonella Typhimurium TA100 in presence of rat liver S9 fraction by Ames test. Format: toxicity, organism-based. The settings on record: salmonella enterica subsp. enterica serovar typhimurium. The procedure, abridged:
as §3
A general note: The Ames test uses bacterial strains that need an amino acid and regain growth without it when mutated back.

Data set [23] can be described thus: Thermodynamic solubility of the compound at pH 1. Format: physicochemical. Conditions: buffer, read-out: Therm_solubility.
Data set [24] in a line: Tmax in Beagle dog at 20 mg/kg, po. The data set is classed as ADME, organism-based, Canis lupus familiaris. Also noted: dose 20 mg/kg, route oral. The settings on record: in vivo.
Data set [25] in a line: Half life in Beagle dog at 2 mg/kg, iv. The data set is classed as ADME, organism-based, Canis lupus familiaris. Set-up: dose 2 mg/kg, route intravenous. The settings on record: in vivo.
Data set [26] is described as follows: Cmax in Beagle dog at 20 mg/kg, po. The data set is classed as ADME, organism-based, Canis lupus familiaris. Set-up: dose 20 mg/kg, route oral. Conditions: in vivo.
Data set [27] can be described thus: Oral bioavailability in Sprague-Dawley rat at 20 mg/kg. Format: ADME, organism-based. Conditions: in vivo.
Data set [28] is described as follows: AUC (0 to infinity) in CD-1 mouse lung at 40 mg/kg, po. The data set is classed as ADME, organism-based. Also noted: dose 40 mg/kg, route oral, time infinity. A digest of the protocol:
as §2

Data set [29] can be described thus: AUC (0 to 72 hrs) in Beagle dog at 20 mg/kg, po. Format: ADME, organism-based, Canis lupus familiaris. Also noted: time < 72 hr, dose 20 mg/kg, route oral. Conditions: plasma.
The nature of data set [30]: Half life in Sprague-Dawley rat at 1 mg/kg, iv. Conditions: in vivo. Set-up: dose 1 mg/kg, route intravenous. Format: ADME, organism-based.
Data set [31] can be described thus: AUC (0 to 24 hrs) in Sprague-Dawley rat at 1 mg/kg, iv. Conditions: plasma. Also noted: time < 24 hr, dose 1 mg/kg, route intravenous. Format: ADME, organism-based.
Data set [32] in a line: AUC (0 to 72 hrs) in high fat diet fed Beagle dog at 20 mg/kg, po. Also noted: time < 72 hr, dose 20 mg/kg, route oral. The data set is classed as ADME, organism-based, Canis lupus familiaris. The settings on record: plasma.
The nature of data set [33]: Oral bioavailability in Beagle dog at 20 mg/kg. Format: ADME, organism-based, Canis lupus familiaris. Conditions: in vivo.
For data set [34], the system named is Salmonella typhimurium. Put plainly: Induction of mutagenesis in Salmonella Typhimurium TA98 in absence of rat liver S9 fraction by Ames test. The data set is classed as toxicity, organism-based. The settings on record: salmonella enterica subsp. enterica serovar typhimurium. The procedure, abridged:
as §3

The nature of data set [35]: Tmax in Sprague-Dawley rat at 20 mg/kg, po. Format: ADME, organism-based. Also noted: dose 20 mg/kg, route oral. Conditions: in vivo.
Data set [36] can be described thus: Half life in CD-1 mouse lung at 40 mg/kg, po. The data set is classed as ADME, organism-based. Set-up: dose 40 mg/kg, route oral. The procedure, abridged:
as §2

Data set [37] can be described thus: AUC (0 to infinity) in CD-1 mouse plasma at 40 mg/kg, po. Set-up: dose 40 mg/kg, route oral, time infinity. The data set is classed as ADME, organism-based. The procedure, abridged: as §2
Data set [38] is described as follows: Tmax in high fat diet fed Beagle dog at 20 mg/kg, po. Conditions: in vivo. Set-up: dose 20 mg/kg, route oral. The data set is classed as ADME, organism-based, Canis lupus familiaris.
A short description of data set [39]: Half life in high fat diet fed Beagle dog at 20 mg/kg, po. The data set is classed as ADME, organism-based, Canis lupus familiaris. Set-up: dose 20 mg/kg, route oral. The settings on record: in vivo.
A short description of data set [40]: Cmax in Sprague-Dawley rat at 1 mg/kg, iv. Format: ADME, organism-based. Set-up: dose 1 mg/kg, route intravenous. Conditions: in vivo.
A short description of data set [41]: Kinetic solubility of the compound in water at pH 7 by HPLC analysis. Format: physicochemical. Conditions: read-out: Kinetic_solubility.
Data set [42] can be described thus: Tmax in Beagle dog at 2 mg/kg, iv. Set-up: dose 2 mg/kg, route intravenous. The data set is classed as ADME, organism-based, Canis lupus familiaris. The settings on record: in vivo.

In brackets after ≈: the same amount, converted by molar mass.

Chain of Voltage-gated inwardly rectifying potassium channel KCNH2 (Q12809 whole entry): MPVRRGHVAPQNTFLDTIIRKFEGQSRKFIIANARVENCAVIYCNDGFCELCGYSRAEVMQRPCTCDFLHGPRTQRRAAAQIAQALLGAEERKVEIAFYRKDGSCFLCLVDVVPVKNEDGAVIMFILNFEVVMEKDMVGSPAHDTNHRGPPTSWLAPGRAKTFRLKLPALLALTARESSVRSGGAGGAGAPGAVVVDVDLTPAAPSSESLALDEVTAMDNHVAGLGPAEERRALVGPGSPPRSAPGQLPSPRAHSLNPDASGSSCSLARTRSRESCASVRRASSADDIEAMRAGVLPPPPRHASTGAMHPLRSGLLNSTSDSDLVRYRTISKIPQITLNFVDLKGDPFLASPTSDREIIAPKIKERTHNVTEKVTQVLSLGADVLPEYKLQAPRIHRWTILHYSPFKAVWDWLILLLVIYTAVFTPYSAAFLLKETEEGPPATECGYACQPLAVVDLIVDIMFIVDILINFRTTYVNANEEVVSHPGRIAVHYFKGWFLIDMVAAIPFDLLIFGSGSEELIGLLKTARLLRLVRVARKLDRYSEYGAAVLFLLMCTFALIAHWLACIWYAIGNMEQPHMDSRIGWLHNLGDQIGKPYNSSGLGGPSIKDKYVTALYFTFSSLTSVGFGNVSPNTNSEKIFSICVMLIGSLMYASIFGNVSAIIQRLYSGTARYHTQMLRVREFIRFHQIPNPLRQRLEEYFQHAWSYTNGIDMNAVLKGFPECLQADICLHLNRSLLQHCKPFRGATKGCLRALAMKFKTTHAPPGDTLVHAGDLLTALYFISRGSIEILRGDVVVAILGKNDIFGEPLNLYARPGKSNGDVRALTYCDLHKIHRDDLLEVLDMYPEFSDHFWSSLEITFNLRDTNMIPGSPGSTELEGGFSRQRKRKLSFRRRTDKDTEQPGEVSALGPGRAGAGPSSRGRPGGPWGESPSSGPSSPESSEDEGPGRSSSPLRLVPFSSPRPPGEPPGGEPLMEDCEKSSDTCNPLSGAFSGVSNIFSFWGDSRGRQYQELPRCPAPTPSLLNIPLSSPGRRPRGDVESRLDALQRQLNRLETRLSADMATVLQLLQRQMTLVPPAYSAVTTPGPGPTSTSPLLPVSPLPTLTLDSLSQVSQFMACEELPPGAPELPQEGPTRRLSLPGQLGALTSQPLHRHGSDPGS

For `O=C(N[C@@H]1COc2nc([N+](=O)[O-])cn2C1)Oc1ccc(OC(F)(F)F)cc1`, the Stability entry in [1] is “Unstable”.

What is called AUC(0-t) is exposure summed from dosing to a finite time, without extrapolation to infinity. Low readings indicate low exposure, high ones high exposure. The Cmax is the peak of the concentration-time curve. The half-life is how long it takes for the measured level to halve. Low readings indicate fast loss, high ones slow loss. As a reminder, the IC50 is the concentration that inhibits the measured activity by half. Low readings indicate greater potency in that assay, high ones weaker potency in that assay. In general, Tmax refers to the time at which the peak concentration occurs. In general, logP refers to a log measure of how a compound divides between an organic and an aqueous phase. A lower logP goes with a more hydrophilic compound. By bioavailability is commonly meant the share of a dose that reaches the circulation, judged against a reference dose that is usually intravenous. Read a low bioavailability as little systemic uptake. As a reminder, the AUC(0-inf) is the area under the concentration-time curve extrapolated to infinity. Read a high AUC(0-inf) as high exposure. Consider `O=C(O[C@@H]1COc2nc([N+](=O)[O-])cn2C1)N1CCN(c2ccc(OC(F)(F)F)cc2)CC1`, for which the values for the AUC(0-t) at 24 h in data set [2] and in data set [31] were 67400 ng·h/mL and 5930 ng·h/mL, respectively. Moreover, the values for the remaining at 1 h in [3] and in [16] were 82% and 85%, respectively. The Cmax in data set [4] stood at 1700 ng/mL; in data set [6] it was 2500 ng/mL; in [10], 11700 ng/mL; in data set [19] it was 5200 ng/mL; in data set [20] it was 4400 ng/mL; in data set [26], 5800 ng/mL. In data set [40], this molecule gave a Cmax of 700 ng/mL. For the same molecule, the values for the AUC(0-t) at 72 h in data set [5], in [29] and in [32] were 27600 ng·h/mL, 232000 ng·h/mL and 182000 ng·h/mL, respectively. Also, the Activity result in the data set with Salmonella typhimurium [7], in the data set on Salmonella typhimurium [13], in the data set with Salmonella typhimurium [22] and in the data set with Salmonella typhimurium [34] was “Non-toxic” in each case. Further, the “fold change (FC)” value was 5.2 in data set [8] and 0.92 in data set [9]. In addition, the half-life was 29 h in data set [11]; 10.5 h in data set [14]; 28 h in data set [25]; 8.3 h in data set [30]; 10.5 h in data set [36]; 30 h in data set [39]. This molecule also displayed an IC50 in data set [12] greater than 30 µM. The time to peak (Tmax) was 4.98 min in data set [15]; 8 h in [24]; 5 h in data set [35]; 12 h in [38]; 0.5 h in data set [42]. The values for the solubility thermodynamic in [17] and in data set [23] were 33 µM (≈ 15.1 µg/mL) and 169 µM (≈ 77.3 µg/mL), respectively. Moreover, the logP in [18] came to 2.82. Moreover, the fraction unbound at 10 µM in data set [21] is 0.09. The bioavailability came out at 57% in [27] and 84% in data set [33]. In addition, the AUC(0-inf) in [28] was 169000 ng·h/mL; in [37], 53400 ng·h/mL. For the same molecule, the solubility kinetic in [41] was found to be 17 µg/mL (≈ 37.2 µM).
